Test results: ChEMBL document CHEMBL1777697, “Imidazolone-amide bridges and their effects on tubulin polymerization in cis-locked vinylogous combretastatin-A4 analogues: synthesis and biological evaluation” (Bioorg Med Chem, 2011)
Each block holds one compound with its values, some of them ahead of it. Calls of active or inactive are those of the source. The calls are words filed in the database; no cut-off is given here.

What was measured:
CCRF-CEM = experiment: Cytotoxicity against human CEM cells after 72 hrs by MTT assay; type: functional, cell-based
Outline: (§1)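 Log-phase cells seeded at 40000–50000 cells/mL, attached overnight, then exposed to 10^-4–10^-9 M compound for 72 h at 37 °C, 5% CO₂. Viable cells measured by MTT, absorbance 570 nm. Triplicates in at least three independent assays; IC50 by nonlinear regression.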

MDA-MB-435 = experiment: Cytotoxicity against human MDA-MB-435 cells after 72 hrs by MTT assay; type: functional, cell-based; conditions: MDA-MB-435, 72 h; outline: as §1
LoVo [1] = experiment: Cytotoxicity against human LoVo cells after 72 hrs by MTT assay; type: functional, cell-based; outline: as §1
Bos taurus = organism: Bos taurus; experiment: Inhibition of bovine brain tubulin polymerization at 10 uM after 60 mins by turbidimetry analysis
LoVo [2] = experiment: Cell cycle arrest in human LoVo cells assessed as accumulation at G2/M phase at 5 uM after 24 hrs using propidium iodide staining by flow cytometry (reference value: 13%); type: functional
Outline: (§2)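 LOVO cells (10⁶) treated 24 h with compound; pelleted, fixed in citrate buffer, RNase A 20 min, then propidium iodide 20 min. DNA content read by flow cytometry to give percentage of cells per cycle phase, untreated cells as control.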

LoVo [3] = experiment: Cell cycle arrest in human LoVo cells assessed as accumulation at G2/M phase at 25 uM after 24 hrs using propidium iodide staining by flow cytometry relative to control; type: functional; outline: as §2

- inhibition (Bos taurus): Active
SMILES: COc1cc(-c2[nH]c(=O)[nH]c2C(=O)Nc2ccc(C)cc2)cc(OC)c1OC
- IC50 (CCRF-CEM): 0.24 µM
- IC50 (MDA-MB-435): 0.63 µM
- IC50 (LoVo [1]): 4.67 µM

SMILES: COc1cc2c(c(OC)c1OC)-c1ccc(OC)c(=O)cc1[C@@H](NC(C)=O)CC2 [COLCHICINE]
- IC50 (CCRF-CEM): 0.0172 µM
- IC50 (MDA-MB-435): 0.0073 µM
- IC50 (LoVo [1]): 0.101 µM

- inhibition (Bos taurus): Active
SMILES: COc1ccc(NC(=O)c2[nH]c(=O)[nH]c2-c2cc(OC)c(OC)c(OC)c2)cc1N
- IC50 (CCRF-CEM): 0.33 µM
- IC50 (MDA-MB-435): 0.62 µM
- IC50 (LoVo [1]): 3.4 µM
- Activity (LoVo [2]): 28%
- Activity (LoVo [3]): 74%

SMILES: COc1cc(-c2[nH]c(=O)[nH]c2C(=O)Nc2ccccc2)cc(OC)c1OC
- IC50 (CCRF-CEM): 45.9 µM
- IC50 (MDA-MB-435): 40.4 µM
- IC50 (LoVo [1]): 77.6 µM

- inhibition (Bos taurus): inactive
SMILES: COc1ccc(NC(=O)c2[nH]c(=O)[nH]c2-c2cc(OC)c(OC)c(OC)c2)cc1[N+](=O)[O-]
- IC50 (CCRF-CEM): > 200 µM
- IC50 (MDA-MB-435): > 240 µM
- IC50 (LoVo [1]): 43.9 µM

SMILES: COc1cc(-c2[nH]c(=O)[nH]c2C(=O)Nc2cccc3ccccc23)cc(OC)c1OC
- IC50 (CCRF-CEM): 11.9 µM
- IC50 (MDA-MB-435): 9.32 µM
- IC50 (LoVo [1]): 3.46 µM

SMILES: COc1cc(-c2[nH]c(=O)[nH]c2C(=O)Nc2cc(C)cc(C)c2)cc(OC)c1OC
- IC50 (CCRF-CEM): 19.4 µM
- IC50 (MDA-MB-435): 33.8 µM
- IC50 (LoVo [1]): 23.4 µM

SMILES: COc1ccc(NC(=O)c2[nH]c(=O)[nH]c2-c2cc(OC)c(OC)c(OC)c2)cc1OC
- IC50 (CCRF-CEM): 4.19 µM
- IC50 (MDA-MB-435): 4.87 µM
- IC50 (LoVo [1]): 11.9 µM

SMILES: COc1cc(-c2[nH]c(=O)[nH]c2C(=O)Nc2ccc(C)c(Cl)c2)cc(OC)c1OC
- IC50 (CCRF-CEM): 2.11 µM
- IC50 (MDA-MB-435): 8.34 µM
- IC50 (LoVo [1]): 5.46 µM

SMILES: COc1ccc(NC(=O)c2[nH]c(=O)[nH]c2-c2cc(OC)c(OC)c(OC)c2)cc1
- IC50 (CCRF-CEM): 2.3 µM
- IC50 (MDA-MB-435): 17.4 µM
- IC50 (LoVo [1]): 35.6 µM

SMILES: COc1cc(-c2[nH]c(=O)[nH]c2C(=O)Nc2ccc(Cl)c(Cl)c2)cc(OC)c1OC
- IC50 (CCRF-CEM): 12.1 µM
- IC50 (MDA-MB-435): 19.2 µM
- IC50 (LoVo [1]): 4.93 µM

SMILES: COc1cc(-c2[nH]c(=O)[nH]c2C(=O)Nc2ccc(Cl)cc2)cc(OC)c1OC
- IC50 (CCRF-CEM): > 200 µM
- IC50 (MDA-MB-435): 152 µM
- IC50 (LoVo [1]): 110 µM

- inhibition (Bos taurus): Active
SMILES: COc1cc(-c2[nH]c(=O)[nH]c2C(=O)Nc2cccc(C)c2)cc(OC)c1OC
- IC50 (CCRF-CEM): 0.18 µM
- IC50 (MDA-MB-435): 0.76 µM
- IC50 (LoVo [1]): 0.62 µM

SMILES: COc1cc(-c2[nH]c(=O)[nH]c2C(=O)Nc2cccc(Cl)c2)cc(OC)c1OC
- IC50 (CCRF-CEM): 4.8 µM
- IC50 (MDA-MB-435): 4.77 µM
- IC50 (LoVo [1]): 3.62 µM

SMILES: COc1cc(-c2[nH]c(=O)[nH]c2C(=O)Nc2ccc(C(C)(C)C)cc2)cc(OC)c1OC
- IC50 (CCRF-CEM): 38.8 µM
- IC50 (MDA-MB-435): 32.2 µM
- IC50 (LoVo [1]): 34 µM

SMILES: COc1cc(-c2[nH]c(=O)[nH]c2C(=O)Nc2cccc([N+](=O)[O-])c2)cc(OC)c1OC
- IC50 (CCRF-CEM): > 200 µM
- IC50 (MDA-MB-435): 44.2 µM
- IC50 (LoVo [1]): 35 µM
